# CHRM4 antagonist = blocks acetylcholine activation of human M4 receptor; CHO-hM4 cells, ACh EC80, Fluo-8 calcium fluorescence; P08173; hit rate 0.73% among 360,000; inhibition, % at 3 µM; AID 624125;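 active = inhibition above its plate's cutoff, the mean inhibition of sample wells plus 3 SD, cut at about 27% in these data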
# CHRM5 antagonist = blocks acetylcholine activation of human M5 receptor. inhibition, % at 3 µM. hit rate 0.59% among 360,000. CHO-hM5 cells, Fluo-8 calcium fluorescence, ACh EC80;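 active = inhibition above a per-plate cutoff, the mean of that plate's test compounds plus 3 SD, cut at about 27% in these data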
# Target sequence (P08912 whole entry, looked up): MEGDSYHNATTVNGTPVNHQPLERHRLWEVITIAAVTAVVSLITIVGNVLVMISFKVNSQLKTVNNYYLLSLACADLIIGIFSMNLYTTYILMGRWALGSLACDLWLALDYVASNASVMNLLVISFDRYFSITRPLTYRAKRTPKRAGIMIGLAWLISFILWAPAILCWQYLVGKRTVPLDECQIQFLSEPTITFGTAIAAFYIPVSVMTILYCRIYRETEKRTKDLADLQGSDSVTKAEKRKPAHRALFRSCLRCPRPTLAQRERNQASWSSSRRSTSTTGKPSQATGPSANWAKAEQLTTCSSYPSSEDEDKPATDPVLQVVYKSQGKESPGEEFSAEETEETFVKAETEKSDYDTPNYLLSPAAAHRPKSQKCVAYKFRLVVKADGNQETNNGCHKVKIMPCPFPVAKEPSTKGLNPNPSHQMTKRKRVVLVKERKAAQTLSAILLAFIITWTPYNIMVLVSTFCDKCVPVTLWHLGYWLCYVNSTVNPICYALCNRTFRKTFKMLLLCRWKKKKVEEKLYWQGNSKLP
# M5 PAM = positive allosteric modulators of human muscarinic M5 receptor; CHO-K1 hM5, Fluo-8 calcium, ACh EC20 PAM; 0% = ACh EC20, 100% = ACh EC100; activation, % at 3 µM; hit rate 0.3% among 360,000; AID 624038;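 active = activation above the run cutoff, the mean activation of all test compounds plus 3 SD, cut at about 18% in these data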
#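 Test system: CHO-K1 hM5 cells / Doses: single-point, 3 µM nominal / Times: Post-acetylcholine fluorescence recording 140 s / Technique: Fluo-8 calcium fluorescence / Measure: Max/basal fluorescence ratio as % of EC20–EC100 ACh window / Benchmarks: low control EC20 acetylcholine (0%), high control EC100 acetylcholine (100%) / Replicates: one well per compound, no replicates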
# CHRM4 PAM = CHRM4 positive allosteric modulation; hit rate 0.4% among 360,000; CHO-K1 hM4/Gqi5, Fluo-8 calcium fluorescence, ACh EC20; 0% = ACh EC20, 100% = maximal ACh; activation, % at 3 µM;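 active = activation above its plate's cutoff, the mean activation of sample wells plus 3 SD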
# CHRM5 agonist = CHRM5 agonism in calcium assay. P08912. CHO-K1 hM5 cells, Fluo-8 calcium fluorescence; 0% DMSO wells, 100% maximal acetylcholine response. activation, % at 3 µM. hit rate 0.19% among 360,000;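 active = activation above the run's mean over test compounds plus 3 SD, cut at about 23% in these data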;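 note: signal is peak over basal fluorescence ratio across the kinetic read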
# CHRM4 agonist = CHRM4 agonism in calcium assay; P08173; CHO-K1 hM4/Gqi5, Fluo-8 calcium fluorescence; vehicle 0%, full acetylcholine response 100%; activation, % at 3 µM; hit rate 0.14% among 360,000;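 active = activation above the run mean over all test wells plus 3 SD, cut at about 32% in these data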;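 note: peak over basal fluorescence ratio per well then scaled between controls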
# A number is an active result; n = inactive. Rows were chosen to be rich in hits. Some 1.8% of all compounds tested hit in one or more screens of this group.
SMILES,CHRM4 antagonist,CHRM5 antagonist,M5 PAM,CHRM4 PAM,CHRM5 agonist,CHRM4 agonist
CCCCNC(=O)C1c2ccccc2OCC(=O)N1Cc1ccc2c(c1)OCO2 (stereo not drawn),n,n,n,n,n,n
Cc1cccc(C(=O)NC(=S)NNC(=O)Cc2ccccc2)c1,n,n,n,n,n,n
O=C(N/N=C/c1ccccc1)c1ccc(NC(=O)c2ccc(F)cc2)cc1,n,n,20.1,23.9,n,n
Cc1ccc(Cl)cc1NC(=O)CON=C(N)c1ccccc1,n,n,n,n,n,n
COc1ccc(NC(=O)CS(=O)CC(=O)Nc2ccc(OC)c(OC)c2)cc1 (stereo not drawn),n,n,n,30.4,n,n
Fc1ccccc1COc1cccc(/C=N/n2cnnc2)c1,n,n,n,n,n,n
C=CCN1CN(Cc2ccco2)CNC1=S,n,n,n,n,n,n
c1ccc(-c2nc3ccccc3[nH]2)cc1,n,n,n,n,n,n
CCCN1CCN(C(=O)c2nn(-c3ccc(OC)cc3)c(=O)c3c2c2ccccc2n3C)CC1,n,n,n,n,n,n
c1ccc(CNc2ncnc3scc(-c4cccs4)c23)nc1,n,28,n,n,n,n
Cn1nc(C(F)(F)F)c(-c2cccc(C(F)(F)F)c2)c1NC(=O)Nc1ccc(F)cc1,n,34.3,n,n,n,n
CC(C)CN1CCC1(C)C(=O)Nc1cc(-c2ccccc2)nn1C (stereo not drawn),n,n,n,n,n,n
Cc1cccnc1NC(=O)CSc1nnc(CNC(=O)c2cccc([N+](=O)[O-])c2)n1C,n,n,n,n,n,n
CCCc1cc(C(=O)NNC(=S)NCc2ccccc2)cs1,n,n,n,n,n,n
CCOc1ccc(-c2cc(C(=O)NCc3cc(OC)cc(OC)c3)[nH]n2)c(C)c1,n,n,n,n,n,n
COC(=O)[C@@]12C[C@@H](CC(=O)N3CCCC3)C(=O)N(Cc3ccccc3)C1=CCC(C)(C)C2,n,n,n,n,n,n
O=C1C2CCCCC2C(=O)N1c1ccc(NC2CCN(Cc3ccccc3)CC2)c([N+](=O)[O-])c1 (stereo not drawn),n,32,n,n,n,n
Cc1cc(C(=O)N/N=C/c2c(C)nn(-c3ccccc3)c2C)n[nH]1,n,n,19,n,n,n
CNC(=O)c1cc(Oc2ccc(NC(=O)c3[nH]c(-c4ccccc4)c4c3C(=O)N(C)C4=O)cc2)ccn1,n,n,n,23.1,n,n
COc1ccc(C(=O)c2coc3ccc(OC(C)=O)cc23)cc1,n,29.2,n,n,n,n
CS(=O)(=O)c1ccc(C(=O)OCC(=O)N2CCN(CCC3CCCCC3)CC2)cc1[N+](=O)[O-],29.5,n,n,n,n,n
Cc1ccc(NS(=O)(=O)c2cc(Br)cnc2N)cc1C,97.4,99.6,n,n,n,n
O=C(/C=C/c1c(F)cccc1Cl)c1ccc(O)cc1,39.1,n,n,n,n,n
N#CC1=C(N)OC2=C(C(=O)CC(c3ccccc3)C2)C1c1ccc2c(c1)OCO2 (stereo not drawn),38.0,n,n,n,n,n
N#Cc1c(-c2ccccc2Cl)cc(C2CC2)nc1N,n,n,n,n,56,62
SMILES,CHRM4 antagonist,CHRM5 antagonist,M5 PAM,CHRM4 PAM,CHRM5 agonist,CHRM4 agonist
N#C/C(=C/c1ccccc1)C(=O)NCc1ccccc1,n,n,n,n,n,n
Cc1c(Cl)sn(-c2ccc(Cl)cc2)c1=O,37.9,n,n,n,n,n
O=C(NC(Cc1c[nH]c2ccccc12)C(=O)N/N=C/c1ccc(Cl)cc1)c1cccs1 (stereo not drawn),n,27,n,n,n,n
COCCNC(=O)/C(C#N)=C/c1c(N2CCCCCC2)nc2ccccn2c1=O,98.7,n,n,n,n,n
CC1(C(=O)NS(=O)(=O)c2ccccc2C(F)(F)F)CCN1C(=O)COc1ccc(Cl)cc1 (stereo not drawn),n,n,n,n,n,n
CC(C)NC(=O)NC(=O)COC(=O)C1CCCN1C(=O)c1cccs1 (stereo not drawn),n,n,n,n,n,n
O=C(COC(=O)c1ccccc1O)NC12CC3CC(CC(C3)C1)C2,n,n,n,n,n,n
COc1ccccc1C(CNC(=O)c1cccc(S(=O)(=O)N2c3ccccc3CC2C)c1)N(C)C (stereo not drawn),n,77.8,n,n,n,n
CCc1nccn1CCC(=O)N1CCCC(N2CCN(c3cccc(Cl)c3)CC2)C1 (stereo not drawn),n,n,n,n,n,n
CN(C)c1ccc(CNC(=O)CC[C@H]2O[C@@H](n3cnc4c(NC(=O)c5ccccc5)ncnc43)[C@H](O)[C@@H]2O)cc1,n,n,n,n,n,n
Fc1ccc(-c2nc3c4ccccc4ccn3c2Cc2cccc(Cl)c2)cc1,n,n,n,n,n,n
CN(CCCNC(=O)CCC(=O)N1CCOc2ccccc21)Cc1ccccc1,n,n,n,n,n,n
COc1ccc(-n2nnnc2C(c2ccccc2)N2CCN(C/C=C/c3ccccc3)CC2)cc1 (stereo not drawn),32.3,71.7,n,n,n,n
O=c1c(O)c(-c2cccs2)oc2ccccc12,n,n,n,n,n,n
CN1C(=O)CSC1=Nc1ccc(F)cc1,n,n,n,14,n,n
CCOc1cc(/C=C2/SC(=S)N(Cc3ccccc3)C2=O)ccc1O,n,n,n,n,42,n
CCN1CCN(c2ccc(NC(=O)COc3ccccc3Cl)cc2)CC1,n,n,n,n,n,n
CC(=O)Nc1ccc(NC(=O)Cn2nc(C(=O)Nc3ccc(C)cc3)ccc2=O)cc1,n,n,n,n,n,n
Cc1onc(-c2ccccc2)c1CNC(=O)Nc1ccc(C(F)(F)F)cc1,n,37.5,n,n,n,n
CCN1C(=O)CC2(C[N+]3(C)CCC2CC3)C1=O (stereo not drawn),n,53,n,n,n,n
CC(C)(C)c1ccc(-n2ncc3c2CCCC3NC(=O)CCN2CCCC2=O)cc1 (stereo not drawn),n,n,n,n,n,n
O=C(Nc1ccccc1N1CCOCC1)c1ccccc1NS(=O)(=O)c1ccc(F)c(F)c1,n,n,35.5,n,n,n
O=C(Nc1ccccc1O)c1ccc2c(c1)C(=O)N(c1ccccc1)C2=O,n,n,n,n,n,n
COc1ccc(C2=NOC(Cn3nc(C(=O)NCC4CC4)cc3-c3ccccc3)C2)cc1 (stereo not drawn),29.4,n,n,n,n,n
Cc1cc(C(=O)COC(=O)COc2ccccc2C#N)c(C)n1CC1CCCO1 (stereo not drawn),n,n,n,n,n,n
SMILES,CHRM4 antagonist,CHRM5 antagonist,M5 PAM,CHRM4 PAM,CHRM5 agonist,CHRM4 agonist
CCOC(=O)/C(=C\C=C1/Sc2cc(OCC)c(OCC)cc2N1CC)C(C)=O,n,n,n,n,24,n
CCSc1nnc(NC(=O)NC(C)(C(F)(F)F)C(F)(F)F)s1,n,n,n,n,n,n
O=C(Nc1ccccc1)Nc1csc2ccccc12,n,29,n,n,n,n
COCCN1Cc2cccc(C(=O)Nc3ccc(S(=O)(=O)N4CCCCC4)cc3)c2C1=O,n,n,25,n,n,n
Cc1c(CCOC(=O)C23CC4CC(CC(C4)C2)C3)sc[n+]1Cc1ccccc1,n,n,n,n,n,n
Cc1cc(/C=C2\SC(=S)N(C)C2=O)c(C)n1-c1ccccc1O,27,n,n,n,n,n
